Assay outcomes (PubChem BioAssay)
An excerpt weighted towards active compounds, which were near 2.3% of everything screened.
TRPC4 block – blocks the mouse TRPC4 cation channel. Q9QUQ5. HEK293 TRPC4beta/mu-opioid, DAMGO-evoked Fluo4 calcium flux; hits give low values. B-score at 10 µM. actives 0.39% (n = 300,000);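 active = B-score over 3 SD under the library average, no early fluorescence shift, positive overall ratio signal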
Target sequence (Q9QUQ5 whole entry, looked up): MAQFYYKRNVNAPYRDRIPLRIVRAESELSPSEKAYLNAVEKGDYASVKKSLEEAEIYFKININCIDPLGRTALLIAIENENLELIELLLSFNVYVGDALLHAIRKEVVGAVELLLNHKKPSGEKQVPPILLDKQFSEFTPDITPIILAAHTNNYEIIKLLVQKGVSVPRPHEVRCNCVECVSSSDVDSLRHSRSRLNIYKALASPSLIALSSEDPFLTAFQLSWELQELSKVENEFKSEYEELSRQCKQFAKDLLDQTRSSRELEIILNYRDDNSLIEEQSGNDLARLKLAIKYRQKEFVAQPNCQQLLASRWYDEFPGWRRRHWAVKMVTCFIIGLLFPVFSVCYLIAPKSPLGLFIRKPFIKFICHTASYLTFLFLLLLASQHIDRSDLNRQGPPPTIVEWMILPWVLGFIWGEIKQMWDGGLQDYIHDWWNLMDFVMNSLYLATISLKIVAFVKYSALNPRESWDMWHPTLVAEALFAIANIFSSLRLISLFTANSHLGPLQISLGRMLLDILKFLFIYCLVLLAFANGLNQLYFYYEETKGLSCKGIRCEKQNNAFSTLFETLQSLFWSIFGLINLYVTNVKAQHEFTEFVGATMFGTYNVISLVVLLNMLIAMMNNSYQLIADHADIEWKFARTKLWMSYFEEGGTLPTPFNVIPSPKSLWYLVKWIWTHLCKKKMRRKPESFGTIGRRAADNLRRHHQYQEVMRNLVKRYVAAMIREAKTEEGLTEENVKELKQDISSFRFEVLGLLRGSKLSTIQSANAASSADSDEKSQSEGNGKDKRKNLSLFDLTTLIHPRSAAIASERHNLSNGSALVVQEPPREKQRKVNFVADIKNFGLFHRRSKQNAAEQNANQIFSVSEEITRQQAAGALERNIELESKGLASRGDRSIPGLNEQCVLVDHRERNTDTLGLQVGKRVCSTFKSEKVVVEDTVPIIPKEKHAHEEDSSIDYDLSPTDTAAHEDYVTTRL
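Signal: kinetic Fluo4 fluorescence imaging of calcium influx. Material: stable TRPC4beta/mu-opioid receptor HEK293 cells. Probe or stimulus: DAMGO in two steps, submaximal then maximal.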
TRPC6 act – activators of mouse TRPC6 channel | HEK293-TRPC6 membrane potential dye fluorescence; hits give high values | B-score at 10 µM | actives 0.13% (n = 310,000) | AID 2550;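 active = B-score of the integrated fluorescence ratio above library mean plus 3 SD, and starting fluorescence ratio within library mean plus 5 SD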;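 also: higher score means more depolarization so channel activation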
TRPC6 inhibitor – inhibitors of mouse TRPC6 channel. HEK293-TRPC6, membrane potential dye, ACh-evoked depolarization; hits give low values. B-score at 10 µM. actives 1.1% (n = 310,000);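 active = B-score under library mean minus 3 SD, initial fluorescence not abnormally high, positive integrated signal ratio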;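 also: B-score derived from integrated fluorescence ratio over the kinetic read; more negative B-score means stronger inhibition of depolarization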
TRPC4 PAM – allosteric potentiators of mouse TRPC4 channel; B-score at 10 µM; Q9QUQ5; HEK293 TRPC4beta/mu-opioid, DAMGO EC20, Fluo-4 Ca2+ flux; hits give high values; AID 2227; actives 0.42% (n = 310,000);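 active = B-score of calcium response area above 5 SD of library B-scores, with initial fluorescence ratio within 5 SD of library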;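 also: B-score of integrated fluorescence ratio over time as area under calcium response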
TRPC4 act – TRPC4 (mouse) channel activation; B-score at 10 µM; AID 2237; Q9QUQ5; actives 0.49% (n = 310,000); HEK293 TRPC4beta/mu-opioid, Fluo4 calcium fluorescence; hits give high values;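 active = B-score above 5 SD of library B-scores, and initial fluorescence ratio not above library mean plus 5 SD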;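 also: positive B-score marks a calcium rise read as TRPC4 activation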
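System – HEK293 cells stably co-expressing mouse TRPC4beta and mu-opioid receptor · Signal – Fluo4 calcium-sensitive dye fluorescence, kinetic, 1 Hz baseline · Benchmarks – buffer (low) and maximal DAMGO (high) · Read-out – B score of integrated fluorescence ratio per well · Incubation – dye loading 45 min room temperature, 110 s kinetic read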
TRPC4 sel inh 2 – mouse TRPC4 off-target activity of TRPC6 inhibitors, second screen | shares compounds with TRPC6 inhibitor | HEK293 TRPC4/MOR, membrane potential dye fluorescence; channel activated by saturating DAMGO dose | inhibition, % at 10 µM | actives 42% (n = 920);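 active = compounds whose fluorescence signal differed from control wells by over 3 SD, either direction, in both duplicate plates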
TRPC4 spec – selectivity of TRPC6 inhibitors: effect on mouse TRPC4 | HEK293 TRPC4/mu-opioid, membrane potential fluorescence | activity change, negative = inhibition, % at 10 µM | shares compounds with TRPC6 inhibitor | actives 61% (n = 920);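 active = rise or fall in signal beyond 3 SD of buffer-only wells in both replicate plates, either sign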;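 also: integrated kinetic ratio of fluorescence range over baseline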
HEK293 MPD ctr 2-1 – second check of TRPC6 inhibitor effects in parental HEK293 cells; parental HEK293 membrane potential dye fluorescence; maximal acetylcholine challenge after compound addition; signal change vs control, % at 10 µM; actives 31% (n = 920); shares compounds with TRPC6 inhibitor;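 active = membrane potential signal moving either way by over 3 SD of the maximum-effect control, in both duplicate plates, meaning non-specific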
HEK293 MPD ctr-1 – parental HEK293 nonspecific activity of TRPC6 inhibitors | shares compounds with TRPC6 inhibitor | parental HEK293 membrane potential dye fluorescence | membrane potential signal change, % at 10 µM | actives 60% (n = 920);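 active = membrane potential signal shifting up or down by more than 3 SD of buffer-only wells, on both duplicate plates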
HEK293 MPD ctr-2 – checks TRPC6 modulator effects in parental HEK293 cells; shares compounds with TRPC6 inhibitor; membrane potential dye fluorescence; membrane potential signal change, % at 10 µM; actives 51% (n = 2,400); AID 488924;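 active = membrane potential signal moves up or down beyond 5 SD from buffer-only wells, on both duplicate plates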
HEK293 MPD ctr 2-2 – second counter-screen for TRPC6 modulators: effect in parental HEK293 cells; inhibition, % at 10 µM; actives 14% (n = 2,400); shares compounds with TRPC6 inhibitor; membrane potential dye fluorescence; after compound, maximal acetylcholine stimulation;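 active = membrane potential signal drops by more than 5 SD from the mean control signal, in both duplicate plates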;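 also: plate controls were acetylcholine ECmax control wells for no effect and buffer only wells for full effect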
TRPC4/MOR mod – selectivity of TRPC6 modulators against mouse TRPC4. shares compounds with TRPC6 inhibitor. HEK293 TRPC4/mu-opioid, membrane potential fluorescence. percent change from control (negative = decrease, positive = increase), % at 10 µM. actives 69% (n = 2,400). AID 488927;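 active = membrane potential signal moved up or down beyond 5 SD of buffer control wells, in both duplicate plates, actives on both sides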;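 also: plate controls were assay buffer wells for no effect and DAMGO maximal-effect wells for full effect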
TRPC4/MOR inh 2 – second check of whether TRPC6 modulators also affect mouse TRPC4; HEK293 TRPC4/mu-opioid, membrane potential dye fluorescence; stimulated with maximal-effect DAMGO; actives 55% (n = 2,400); shares compounds with TRPC6 inhibitor; inhibition, % at 10 µM;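 active = drop in membrane potential signal beyond 5 SD of the control wells in both duplicate plates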;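 also: TRPC4 counter screen for TRPC6 hits run under conditions tuned for TRPC6 not TRPC4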
TRPC6 inh conf – confirmation of mouse TRPC6 inhibitors | shares compounds with TRPC6 inhibitor | HEK293-TRPC6, membrane potential dye, ACh-evoked depolarization | inhibition, % at 10 µM | AID 488960 | actives 43% (n = 3,300);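 active = fluorescence ratio falls more than 5 SD below the full-stimulation control mean, in both duplicate runs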;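 also: integrated fluorescence ratio of peak minus minimum over baseline after agonist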
TRPC6 act confirm – mouse TRPC6 activator confirmation; activation, % at 10 µM; actives 11% (n = 2,800); HEK293-TRPC6 membrane potential dye fluorescence, FDSS; shares compounds with TRPC6 inhibitor; AID 488961;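 active = ratio signal rise beyond 5 SD above unstimulated control wells' mean, seen in both duplicate runs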;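 also: plate controls were buffer EC0 wells for no effect and acetylcholine ECmax response for full effect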
* hit, by the source's call; i = inactive; x = no result given.

SMILES	TRPC4 block	TRPC6 act	TRPC6 inhibitor	TRPC4 PAM	TRPC4 act	HEK293 MPD ctr-2	HEK293 MPD ctr 2-2	TRPC4/MOR mod	TRPC4/MOR inh 2	TRPC6 inh conf	TRPC6 act confirm	others
CCCn1cc(C(=O)OCC)c(=O)c2cc(F)c(F)cc21	i	i	i	i	i	x	x	x	x	x	x
CCCCn1c(NCc2ccc3c(c2)OCO3)nc2ccccc21	i	i	-5.25*	i	i	i	i	i	88.5%*	40.0%*	i
CN1CCN(S(=O)(=O)c2ccc(NC(=O)c3cccc(S(=O)(=O)N4CCCC4)c3)cc2)CC1	i	i	-5.46*	i	i	i	i	i	i	i	i
CC(C)Nc1ccc(Nc2ccnc3cc4ccccc4cc23)cc1	i	i	-6.23*	i	i	i	i	i	54.5%*	i	i
CN(NS(=O)(=O)c1ccc(Cl)cc1)c1nc(C(F)(F)F)nc2ccccc12	i	i	-5.6*	i	i	i	i	i	i	i	i
O=C(Nc1ccc2c(c1)OCCO2)c1ccc(NC(=O)C2CCCO2)cc1 (stereo unspecified)	i	i	-5.21*	i	i	i	i	i	i	i	i
CCc1cccc2c1Sc1ccccc1CC2N1CCNCC1 (stereo unspecified)	i	i	-5.52*	i	i	i	i	i	70.0%*	49.5%*	i
COc1ccccc1N1CCN(Cc2ccc(O)c3ncccc23)CC1	i	i	-7.64*	i	i	x	x	x	x	i	i	TRPC4 sel inh 2=i;TRPC4 spec=i;HEK293 MPD ctr 2-1=i;HEK293 MPD ctr-1=i
CCN(CC(=O)Nc1cccc(OC)c1)CC(=O)Nc1ccc(Br)c(C)c1	i	i	i	i	i	x	x	x	x	x	x
COc1cc2cc(Oc3ccc4ccc(=O)oc4c3)c(=O)oc2cc1OC(C)=O	i	i	i	i	i	x	x	x	x	x	x
CC1=C(C(=O)OC(C)C)C(c2cccc(F)c2)N2C(=O)C(C)SC2=N1 (stereo unspecified)	i	i	-6*	i	i	i	i	13.0%*	i	i	i
O=C(Cn1c(-c2ccccc2)c[n+]2ccsc12)c1ccc([N+](=O)[O-])cc1	-7*	i	-5.33*	i	50*	-198.0%*	i	35.0%*	90.5%*	i	i
CC(C)N(CC#CC(O)(c1ccccc1)c1ccccc1)CCO	i	i	i	i	i	x	x	x	x	x	x
CCCc1cc(NCCCCO)n2c(nc3ccccc32)c1C#N	i	i	i	i	i	x	x	x	x	x	x
CCCN(CC1CC1)C(=O)CCc1nnc(CCc2c[nH]c3ccccc23)o1	i	i	-6.8*	i	i	x	x	x	x	i	i	TRPC4 sel inh 2=i;TRPC4 spec=2.7%*;HEK293 MPD ctr 2-1=i;HEK293 MPD ctr-1=0.9%*
COc1ccc(N2CCN(C(=O)Cn3nnc(-c4ccc(OC)c(OC)c4)n3)CC2)cc1	i	i	i	i	i	x	x	x	x	x	x
CN(CC#CC(O)(c1ccccc1)c1ccccc1)C(C)(C)C	i	i	-8.9*	i	i	x	x	x	x	73.5%*	x	TRPC4 sel inh 2=i;TRPC4 spec=6.1%*;HEK293 MPD ctr 2-1=-16.0%*;HEK293 MPD ctr-1=8.8%*
Cn1c(=N)n(CC(=O)c2cccs2)c2ccccc21	i	i	i	i	i	x	x	x	x	x	x
Cc1cccc(C)c1N1C(=O)C2ON(c3ccccc3)C(c3ccncc3)C2C1=O (stereo unspecified)	i	i	i	i	i	x	x	x	x	x	x
O=C(Nc1ccc(Br)c(Cl)c1)c1ccco1	i	i	i	i	i	x	x	x	x	x	x
O=C(NCCO)C(=O)NCC1CCCN1S(=O)(=O)c1cccs1 (stereo unspecified)	i	i	i	i	i	x	x	x	x	x	x
C=C(C)CSc1nc2sc3c(c2c(=O)n1C1CCCCC1)CCN(C)C3	i	i	-7.53*	i	i	i	i	-20.0%*	i	i	i
CNC(=O)c1cc2c(=O)n3cc(C)ccc3nc2n(C(C)C)c1=N	i	i	-7.45*	i	i	-157.0%*	111.0%*	-48.5%*	51.0%*	84.0%*	i
O=C(Nc1ccccc1)C1=C[C@H](c2ccc(C(F)(F)F)cc2)C[C@H](OCc2ccc(CO)cc2)O1	i	i	i	i	i	x	x	x	x	x	x
COc1ccc(C2=NN(c3ccccc3)C(=O)/C2=C\c2ccc(O)c(OC)c2)cc1	i	i	-6.84*	i	i	x	x	x	x	i	i	TRPC4 sel inh 2=i;TRPC4 spec=i;HEK293 MPD ctr 2-1=i;HEK293 MPD ctr-1=i
COc1ccc(NC(=O)c2sc(=S)[nH]c2N)cc1	i	i	i	i	i	x	x	x	x	x	x
C=CCc1cccc(OC)c1OCCOCCNCCO	i	i	i	i	i	x	x	x	x	x	x
